RBBP9 inh = blocks human serine hydrolase RBBP9; O75884; recombinant RBBP9, FP-Rh probe fluorescence polarization; 0.2% of 220,000 active; inhibition, % at 7.94 µM; AID 1515;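 active = inhibition above the campaign mean of all tested compounds plus 3 SD, cut at about 14% in these data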;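 note: plate controls were DMSO wells with RBBP9 for no effect and wells lacking RBBP9 protein for full effect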
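System: RBBP9 protein | Quantity: 2.5 µM RBBP9 dispensing solution, before mixing | Reagent: FP-Rh probe, 375 nM dispensing solution | Timing: Enzyme-compound preincubation 30 min, then probe labeling 45 min, 25 °C | Measured by: Fluorescence polarization | Read-out: % inhibition | Replication: One well per compound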
TCR CD3 inh = human TCR-CD3 binding inhibition. TAMRA-labeled TCR probe fluorescence, biochemical. inhibition, % at 9.4 µM. 0.37% of 360,000 active. AID 651800; in the data active = inhibition above about 19%;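 note: recombinant mutant TCR 2C K166C tagged with TAMRA read by polarization; 0% = receptor in buffer alone and 100% = receptor with positive control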
PABP polyA inh = PABP-poly(A) binding inhibition; P11940; PABP-poly(A) RNA binding, fluorescence polarization; calls only at 35 µM; 1% of 290,000 active;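 note: calls also rest on retests at 20 µM and on dose response follow-up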
Target sequence (P11940 whole entry, looked up): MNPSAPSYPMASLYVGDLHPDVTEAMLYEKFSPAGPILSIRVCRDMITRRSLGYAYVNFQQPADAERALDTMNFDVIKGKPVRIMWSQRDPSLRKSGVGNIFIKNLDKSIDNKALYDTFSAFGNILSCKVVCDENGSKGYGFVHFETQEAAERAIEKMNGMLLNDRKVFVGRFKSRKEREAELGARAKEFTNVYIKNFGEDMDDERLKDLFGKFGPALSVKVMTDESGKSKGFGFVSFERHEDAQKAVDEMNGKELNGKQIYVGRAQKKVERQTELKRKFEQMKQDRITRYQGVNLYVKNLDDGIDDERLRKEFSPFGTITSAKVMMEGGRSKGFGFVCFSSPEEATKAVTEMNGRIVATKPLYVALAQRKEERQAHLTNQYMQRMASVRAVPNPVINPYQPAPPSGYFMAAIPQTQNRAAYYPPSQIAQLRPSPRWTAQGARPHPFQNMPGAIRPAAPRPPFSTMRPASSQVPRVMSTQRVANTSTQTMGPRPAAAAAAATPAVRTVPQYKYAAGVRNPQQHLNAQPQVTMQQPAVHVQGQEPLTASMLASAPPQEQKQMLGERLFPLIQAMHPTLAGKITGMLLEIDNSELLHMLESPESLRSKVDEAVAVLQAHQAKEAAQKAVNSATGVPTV
eIF4H inh = inhibitors of RNA binding by human eIF4H | eIF4H fluorescence polarization binding assay | inhibition, % at 35 µM | 0.94% of 290,000 active;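 note: calls also rest on retests at 20 µM and on dose response follow-up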
MLLE-PAM2 inh = inhibitors of microRNA-mediated deadenylation, human PABP1 MLLE binding; P11940; GST-MLLE / FITC-PAM2 fluorescence polarization; inhibition, % at 20 µM; 0.36% of 360,000 active; AID 588489; in the data active = inhibition above about 35%, passing the limit was not always enough;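 note: plate controls were DMSO wells with GST-MLLE for no effect and wells lacking GST-MLLE protein for full effect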
BSA probe FL = BSA probe counter-screen for TCR-CD3 inhibitors; shares compounds with TCR CD3 inh; TAMRA-labeled BSA probe fluorescence counterscreen; inhibition, % at 9.4 µM; 10% of 1,200 active; AID 652035; in the data active = inhibition above about 23%;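 note: 0% = buffer low control and 100% = reference high control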
TCR-CD3 inh conf = confirmation of human TCR-CD3 interaction inhibitors | shares compounds with TCR CD3 inh | TAMRA-labeled TCR probe fluorescence binding assay | inhibition, % at 9.4 µM | 48% of 1,200 active; in the data active = inhibition above about 19%
Numbers without * were called inactive. Compounds with a hit are over-represented: about 1.6% of the library has one in this group of screens. Unless noted, the rule behind the calls is not given here.

For O=C(NNC(=O)c1cc(-c2ccncc2)nc2ccccc12)c1ccccc1O the results were TCR CD3 inh 28*, MLLE-PAM2 inh -2, BSA probe FL -10 and TCR-CD3 inh conf 21*.
Screening COc1ccc(-c2ccc3c(n2)CCCN3S(=O)(=O)c2ccc(C(F)(F)F)cc2)cc1 returned TCR CD3 inh -10.
CCN=C1NC(c2ccc(F)cc2)C(C(=O)OC)=C(C)N1Cc1ccccc1C(F)(F)F (stereo not given) was read as TCR CD3 inh 6.
For Cn1cnc2c(cnn2C)c1=O the results were TCR CD3 inh 28*, MLLE-PAM2 inh -71, BSA probe FL 1 and TCR-CD3 inh conf 3.
For CC12CCC(C(=O)N(CSC(=S)N/N=C\c3ccccc3O)C1=O)C2(C)C (stereo not given) the results were RBBP9 inh -4, TCR CD3 inh 32*, PABP polyA inh inactive, eIF4H inh 9, MLLE-PAM2 inh 9, BSA probe FL -10 and TCR-CD3 inh conf 20*.
Cc1cc(N2CCN(C(=O)OC(C)(C)C)C[C@@H]2C)ccc1N1CCN(Cc2ccccc2)[C@H](C)C1 was read as TCR CD3 inh 12.
Cc1cc(=O)oc2cc(OCc3ccc(C(=O)OCC(=O)N(C)C4CCS(=O)(=O)C4)cc3)ccc12 (stereo not given) was read as RBBP9 inh -7, TCR CD3 inh -6, PABP polyA inh inactive, eIF4H inh 15 and MLLE-PAM2 inh 9.
COc1cc(/C=N/NC(=O)c2cc(O)cc(O)c2)ccc1OC(=O)c1ccccc1 was read as TCR CD3 inh 20*, PABP polyA inh active, eIF4H inh 81*, MLLE-PAM2 inh -5, BSA probe FL -10 and TCR-CD3 inh conf 26*.
`CCCCC(=O)OCC(=O)C1(O)Cc2c(O)c3c(c(O)c2C(OC2CC(NC(=O)C(F)(F)F)C(O)C(C)O2)C1)C(=O)c1c(OC)cccc1C3=O` (stereo not given) gave TCR CD3 inh -7 and MLLE-PAM2 inh -15.
`Cc1nn(-c2ccccc2)c(Cl)c1C(=O)NCC(C)c1ccccc1` (stereo not given) gave TCR CD3 inh 130*, PABP polyA inh inactive, eIF4H inh 3, MLLE-PAM2 inh -2, BSA probe FL -3 and TCR-CD3 inh conf 0.
`O=C(N[C@H](C(=O)N1CCC[C@H]1C(=O)NC1CCCC1)c1ccccc1)C1CC1` gave TCR CD3 inh -4.
O=C(CCc1nnc(CCCCc2ccccc2)o1)N1CCC(N2CCCC2)CC1 was read as RBBP9 inh 3, TCR CD3 inh 24*, PABP polyA inh inactive, eIF4H inh 0, MLLE-PAM2 inh -13, BSA probe FL 2 and TCR-CD3 inh conf -1.
For Cc1nn2c3c(cnc2c1-c1ccccc1)C(=O)CC(C)C3 (stereo not given) the results were RBBP9 inh -9.
For CC(=O)Nc1ccc(S(=O)(=O)NCc2ccc(C(=O)NCc3ccc(Cl)cc3)cc2)cc1 the results were RBBP9 inh -9, TCR CD3 inh -4, PABP polyA inh inactive, eIF4H inh -5 and MLLE-PAM2 inh -21.
For COc1ccccc1C(=O)NNC(=S)NC(=O)c1ccco1 the results were RBBP9 inh -1, TCR CD3 inh 21*, PABP polyA inh inactive, eIF4H inh 5, MLLE-PAM2 inh 11, BSA probe FL -9 and TCR-CD3 inh conf 14.
For COc1ccc(CCN(C(=S)Nc2ccccc2)C2CC(=O)N(c3ccccc3)C2=O)cc1 (stereo not given) the results were RBBP9 inh -13, TCR CD3 inh 8, PABP polyA inh inactive, eIF4H inh -4 and MLLE-PAM2 inh -19.
Screening C=CCn1c(O)c(N=NC(=O)CNC(=O)/C=C/c2ccco2)c2ccccc21 returned RBBP9 inh 3, TCR CD3 inh 23*, PABP polyA inh inactive, eIF4H inh 53, MLLE-PAM2 inh 4, BSA probe FL -5 and TCR-CD3 inh conf 20*.
For Cc1ccc(C2C3CN(C(C)C)CC=C3C(C#N)=C(N)C2(C#N)C#N)cc1 (stereo not given) the results were TCR CD3 inh 8, PABP polyA inh inconclusive, eIF4H inh inconclusive and MLLE-PAM2 inh 151.
For C[C@@H]1ON(C)[C@H]2C[C@H]3c4cc(N5CCCCC5)ccc4CCN3C[C@@H]12 the results were TCR CD3 inh -1.
O=C(Nc1nc(-c2ccco2)c(-c2ccco2)s1)C1CCC1 was read as RBBP9 inh -6, TCR CD3 inh -5, PABP polyA inh inactive, eIF4H inh 82 and MLLE-PAM2 inh -17.
